From paper PMC7854449 (Advances in Therapy, 2020)

Legend:
[1] = Multiple-dose pharmacokinetics of OW s.c. semaglutide, plasma, LC-MS/MS; type: in vivo, healthy Chinese subjects
Summary of the method: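 Healthy Chinese adults (18–55 y, BMI 20.0–24.9 kg/m2) got s.c. abdominal injections weekly for 13 weeks, starting at 0.25 mg and escalating every 4 weeks to 0.5 or 1.0 mg. Plasma was sampled frequently after the first and last doses, plus pre-dose in weeks 4, 8 and 11, and assayed by LC–MS/MS. Values below LLOQ were imputed. Non-compartmental linear trapezoidal AUC0–168 h used actual times. Ratios came from a log-scale linear model (dose group fixed) with 95% CI. Racc,DC = (AUCSS/last dose)/(AUCSD/0.25 mg).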

[2] = Safety and tolerability: treatment-emergent adverse events; type: in vivo, healthy Chinese subjects; details: 13 weeks; for AEs leading to withdrawal, % (proportion of subjects) / AEs leading to withdrawal, E (number of events) / AEs leading to withdrawal, N (number of subjects) / AEs, % (proportion of subjects) / AEs, E (number of events) / AEs, N (number of subjects) / AEs, outcome not recovered/not resolved, % (proportion of subjects) / AEs, outcome not recovered/not resolved, E (number of events) / AEs, outcome not recovered/not resolved, N (number of subjects) / AEs, outcome recovered/resolved, % (proportion of subjects) / AEs, outcome recovered/resolved, E (number of events) / AEs, outcome recovered/resolved, N (number of subjects) / AEs, outcome recovering/resolving, % (proportion of subjects) / AEs, outcome recovering/resolving, E (number of events) / AEs, outcome recovering/resolving, N (number of subjects) / AEs, severity mild, % (proportion of subjects) / AEs, severity mild, E (number of events) / AEs, severity mild, N (number of subjects) / AEs, severity moderate, % (proportion of subjects) / AEs, severity moderate, E (number of events) / AEs, severity moderate, N (number of subjects) / AEs, severity severe, % (proportion of subjects) / AEs, severity severe, E (number of events) / AEs, severity severe, N (number of subjects) / Serious AEs, % (proportion of subjects) / Serious AEs, E (number of events) / Serious AEs, N (number of subjects): 12 subjects
Summary of the method: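 This was a single-centre, randomised trial in 36 healthy Chinese adults, 12 per arm, double-blind within dose level, with placebo arms pooled. Test compound or matching placebo was injected s.c. in the abdomen once weekly for 13 weeks, escalating every 4 weeks to 0.5 or 1.0 mg. Treatment-emergent AEs were untoward occurrences after the first dose and before the follow-up visit, counted as subjects and events.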

[3] = cited from earlier work

CC[C@H](C)[C@H](NC(=O)[C@H](Cc1ccccc1)NC(=O)[C@H](CCC(=O)O)NC(=O)[C@H](CCCCNC(=O)COCCOCCNC(=O)COCCOCCNC(=O)CC[C@H](NC(=O)CCCCCCCCCCCCCCCCC(=O)O)C(=O)O)NC(=O)[C@H](C)NC(=O)[C@H](C)NC(=O)[C@H](CCC(N)=O)NC(=O)CNC(=O)[C@H](CCC(=O)O)NC(=O)[C@H](CC(C)C)NC(=O)[C@H](Cc1ccc(O)cc1)NC(=O)[C@H](CO)NC(=O)[C@H](CO)NC(=O)[C@@H](NC(=O)[C@H](CC(=O)O)NC(=O)[C@H](CO)NC(=O)[C@@H](NC(=O)[C@H](Cc1ccccc1)NC(=O)[C@@H](NC(=O)CNC(=O)[C@H](CCC(=O)O)NC(=O)C(C)(C)NC(=O)[C@@H](N)Cc1cnc[nH]1)[C@@H](C)O)[C@@H](C)O)C(C)C)C(=O)N[C@@H](C)C(=O)N[C@@H](Cc1c[nH]c2ccccc12)C(=O)N[C@@H](CC(C)C)C(=O)N[C@H](C(=O)N[C@@H](CCCNC(=N)N)C(=O)NCC(=O)N[C@@H](CCCNC(=N)N)C(=O)NCC(=O)O)C(C)C [semaglutide, Semaglutide]
Racc,DC (dose-corrected accumulation ratio) ([1]; OW s.c. dosing, both dose groups): approximately 2
treatment ratio (1.0 mg/0.5 mg) for Cmax,SS ([1]; [95% CI], dose proportionality): 1.94 [1.74; 2.16]
treatment ratio (1.0 mg/0.5 mg) for AUC0–168 h,SS ([1]; linear normal model on log-transformed values, [95% CI], dose proportionality): 1.99 [1.78; 2.23]
AEs leading to withdrawal, % (proportion of subjects) ([2]; OW s.c. 0.5 mg): 0%
AEs leading to withdrawal, E (number of events) ([2]; OW s.c. 0.5 mg): 0
AEs leading to withdrawal, N (number of subjects) ([2]; OW s.c. 0.5 mg): 0
AEs, % (proportion of subjects) ([2]; OW s.c. 0.5 mg): 83%
AEs, E (number of events) ([2]; OW s.c. 0.5 mg): 44
AEs, N (number of subjects) ([2]; OW s.c. 0.5 mg): 10
AEs, outcome not recovered/not resolved, % (proportion of subjects) ([2]; OW s.c. 0.5 mg): 0%
AEs, outcome not recovered/not resolved, E (number of events) ([2]; OW s.c. 0.5 mg): 0
AEs, outcome not recovered/not resolved, N (number of subjects) ([2]; OW s.c. 0.5 mg): 0
AEs, outcome recovered/resolved, % (proportion of subjects) ([2]; OW s.c. 0.5 mg): 83%
AEs, outcome recovered/resolved, E (number of events) ([2]; OW s.c. 0.5 mg): 44
AEs, outcome recovered/resolved, N (number of subjects) ([2]; OW s.c. 0.5 mg): 10
AEs, outcome recovering/resolving, % (proportion of subjects) ([2]; OW s.c. 0.5 mg): 0%
AEs, outcome recovering/resolving, E (number of events) ([2]; OW s.c. 0.5 mg): 0
AEs, outcome recovering/resolving, N (number of subjects) ([2]; OW s.c. 0.5 mg): 0
AEs, severity mild, % (proportion of subjects) ([2]; OW s.c. 0.5 mg): 83%
AEs, severity mild, E (number of events) ([2]; OW s.c. 0.5 mg): 44
AEs, severity mild, N (number of subjects) ([2]; OW s.c. 0.5 mg): 10
AEs, severity moderate, % (proportion of subjects) ([2]; OW s.c. 0.5 mg): 0%
AEs, severity moderate, E (number of events) ([2]; OW s.c. 0.5 mg): 0
AEs, severity moderate, N (number of subjects) ([2]; OW s.c. 0.5 mg): 0
AEs, severity severe, % (proportion of subjects) ([2]; OW s.c. 0.5 mg): 0%
AEs, severity severe, E (number of events) ([2]; OW s.c. 0.5 mg): 0
AEs, severity severe, N (number of subjects) ([2]; OW s.c. 0.5 mg): 0
Serious AEs, % (proportion of subjects) ([2]; OW s.c. 0.5 mg): 0%
Serious AEs, E (number of events) ([2]; OW s.c. 0.5 mg): 0
Serious AEs, N (number of subjects) ([2]; OW s.c. 0.5 mg): 0
AEs leading to withdrawal, % (proportion of subjects) ([2]; OW s.c. 1.0 mg): 0%
AEs leading to withdrawal, E (number of events) ([2]; OW s.c. 1.0 mg): 0
AEs leading to withdrawal, N (number of subjects) ([2]; OW s.c. 1.0 mg): 0
AEs, % (proportion of subjects) ([2]; OW s.c. 1.0 mg): 92%
AEs, E (number of events) ([2]; OW s.c. 1.0 mg): 58
AEs, N (number of subjects) ([2]; OW s.c. 1.0 mg): 11
AEs, outcome not recovered/not resolved, % (proportion of subjects) ([2]; OW s.c. 1.0 mg): 0%
AEs, outcome not recovered/not resolved, E (number of events) ([2]; OW s.c. 1.0 mg): 0
AEs, outcome not recovered/not resolved, N (number of subjects) ([2]; OW s.c. 1.0 mg): 0
AEs, outcome recovered/resolved, % (proportion of subjects) ([2]; OW s.c. 1.0 mg): 92%
AEs, outcome recovered/resolved, E (number of events) ([2]; OW s.c. 1.0 mg): 57
AEs, outcome recovered/resolved, N (number of subjects) ([2]; OW s.c. 1.0 mg): 11
AEs, outcome recovering/resolving, % (proportion of subjects) ([2]; OW s.c. 1.0 mg): 8%
AEs, outcome recovering/resolving, E (number of events) ([2]; OW s.c. 1.0 mg): 1
AEs, outcome recovering/resolving, N (number of subjects) ([2]; OW s.c. 1.0 mg): 1
AEs, severity mild, % (proportion of subjects) ([2]; OW s.c. 1.0 mg): 92%
AEs, severity mild, E (number of events) ([2]; OW s.c. 1.0 mg): 57
AEs, severity mild, N (number of subjects) ([2]; OW s.c. 1.0 mg): 11
AEs, severity moderate, % (proportion of subjects) ([2]; OW s.c. 1.0 mg): 8%
AEs, severity moderate, E (number of events) ([2]; OW s.c. 1.0 mg): 1
AEs, severity moderate, N (number of subjects) ([2]; OW s.c. 1.0 mg): 1
AEs, severity severe, % (proportion of subjects) ([2]; OW s.c. 1.0 mg): 0%
AEs, severity severe, E (number of events) ([2]; OW s.c. 1.0 mg): 0
AEs, severity severe, N (number of subjects) ([2]; OW s.c. 1.0 mg): 0
Serious AEs, % (proportion of subjects) ([2]; OW s.c. 1.0 mg): 0%
Serious AEs, E (number of events) ([2]; OW s.c. 1.0 mg): 0
Serious AEs, N (number of subjects) ([2]; OW s.c. 1.0 mg): 0
severity of gastrointestinal adverse events ([2]; OW s.c. 0.5 and 1.0 mg, none led to treatment discontinuation): mild
deaths ([2]; whole trial, OW s.c. 0.5 and 1.0 mg): no deaths
half-life (t½) [3]: ≈ 1 week
